Measurements gathered from unrelated publications.
Each line is one published result; the experiments were not run side by side.
KIT autoinhibited: Mast/stem cell growth factor receptor Kit, autoinhibited (KIT, Homo sapiens, UniProt P10721)
KIT T670I/V559D: Mast/stem cell growth factor receptor Kit (KIT, Homo sapiens, UniProt P10721, T670I/V559D)
KIT V559D: Mast/stem cell growth factor receptor Kit (KIT, Homo sapiens, UniProt P10721, V559D)
KIT V559D/V654A: Mast/stem cell growth factor receptor Kit (KIT, Homo sapiens, UniProt P10721, V559D/V654A)
KIT D816V: Mast/stem cell growth factor receptor Kit (KIT, Homo sapiens, UniProt P10721, D816V)
KIT D816H: Mast/stem cell growth factor receptor Kit (KIT, Homo sapiens, UniProt P10721, D816H)
KIT A829P: Mast/stem cell growth factor receptor Kit (KIT, Homo sapiens, UniProt P10721, A829P)

| SMILES | target | read-out | method | tested at | remaining binding [%] |
| --- | --- | --- | --- | --- | --- |
| C[C@@H](c1ccc(-n2cnc3c(N)ncnc32)cc1)N1CCc2nn(C)c(Cc3ccccc3)c2C1=O | KIT autoinhibited | binding | competition with immobilised ligand | 0.1 µM | 97 |
| Nc1ncc2c(n1)-c1c([nH]c3ccc(C#CC4CC4)cc13)CCCC2 | KIT T670I/V559D | binding | competition with immobilised ligand | 1 µM | 94 |
| C[C@H]1CCN(c2nccc(-c3cnn4ncccc34)n2)C1 | KIT T670I/V559D | binding |  | 1 µM | 98 |
| CNC(=O)Nc1ccc2c(c1)CC[C@@]21OC(=O)N(CC(=O)N(Cc2ccc(F)cc2)[C@@H](C)C(F)(F)F)C1=O | KIT V559D | cell-free assay | competition with immobilised ligand | 1 µM | 100 |
| N[C@H]1CCN(c2nccc(-c3cnn4ncccc34)n2)C1 | Mast/stem cell growth factor receptor Kit (KIT, Homo sapiens, UniProt P10721, L576P) | binding |  | 1 µM | 86 |
| O=C(NCCCN1CCOCC1)c1ccc(Nc2ncc(Cl)c(-c3ccc(Cl)s3)n2)cc1 | KIT V559D/V654A | binding | competition with immobilised ligand | 1 µM | 9.9 |
| COc1ccc2c(O[C@@H]3C[C@H]4C(=O)N[C@]5(C(=O)O)CC5/C=C\CCCCC[C@H](NC(=O)OC5CCCC5)C(=O)N4C3)cc(-c3csc(NC(=O)C(C)C)n3)nc2c1C (stereo partly drawn) | KIT T670I/V559D | cell-free assay | competition with immobilised ligand | 1 µM | 76 |
| c1cnn2ncc(-c3ccnc(N4CCC45COC5)n3)c2c1 | KIT V559D | binding |  | 1 µM | 78 |
| O=C(NCC1CCOCC1)c1n[nH]cc1NC(=O)c1c(F)cccc1F | KIT D816V | binding | competition with immobilised ligand | 1 µM | 100 |
| COc1ncc2cc3ccccc3nc2c1C#N | KIT D816H | cell-free assay | competition with immobilised ligand | 5 µM | 100 |
| F[C@@H]1CCN(c2nccc(-c3cnn4ncccc34)n2)C1 | KIT D816V | binding |  | 1 µM | 100 |
| O=C(Nc1cccnn1)N1CC(C/C=C/c2cncc(Oc3ccc(C(F)(F)F)cn3)n2)C1 | KIT D816V | cell-free assay | competition with immobilised ligand | 1 µM | 100 |
| O=C(c1ccc(Nc2ncc(Cl)c(-c3cc4ccccc4s3)n2)cc1)N1CCC(N2CCCC2)CC1 | KIT D816V | binding | competition with immobilised ligand | 1 µM | 13 |
| O=C(N1CCS(=O)(=O)CC1)N1C[C@H](c2ccc(OC(F)(F)F)cc2)C[C@H](c2nc(C3CC3)no2)C1 | KIT autoinhibited | cell-free assay | competition with immobilised ligand | 1 µM | 100 |
| C=CC(=O)N1CCC(C(=O)NCC(=O)N2CCN(c3nc(-c4cnc(N)nc4C(F)F)nc(N4CCOCC4)n3)CC2)CC1 | KIT D816H | binding | competition with immobilised ligand | 1 µM | 100 |
| COc1cnc(Nc2cccc(S(N)(=O)=O)c2)nc1N1CCN(c2ccccc2)C(=O)C1 | KIT T670I/V559D | binding | competition with immobilised ligand | 1 µM | 100 |
| CO[C@H]1CC[C@H](CNc2ccc(S(=O)(=O)NC(=O)c3ccc(N4CCN(CC5=C(c6ccc(Cl)cc6)CC(C)(C)CC5)CC4)cc3Oc3cnc4[nH]ccc4c3)cc2[N+](=O)[O-])CC1 | KIT V559D | cell-free assay | competition with immobilised ligand | 1 µM | 99 |
| Cc1cnc(Nc2ccc(C(=O)N3CCC(N4CCCC4)CC3)cc2)nc1-c1cc2ccccc2s1 | KIT A829P | binding | competition with immobilised ligand | 1 µM | 7.2 |
| COc1ccc2cc(OCC3(C(=O)O)CN(C(=O)c4ccc(F)cc4)C3)ccc2c1 | KIT T670I/V559D | cell-free assay | competition with immobilised ligand | 1 µM | 100 |
| O=C(c1ccc(Nc2ncc(Cl)c(-c3ccc(Cl)s3)n2)cc1)N1CCC(N2CCCC2)CC1 | KIT V559D | binding | competition with immobilised ligand | 1 µM | 0.05 |
| CN(CCCC(F)(F)F)c1nccc(-c2cnn3ncccc23)n1 | KIT T670I/V559D | binding |  | 1 µM | 100 |
| CN1CCN(c2ccc(Nc3nccc(-c4cccc([N+](=O)[O-])c4)n3)cc2C(F)(F)F)CC1 | KIT V559D/V654A | binding |  | 10 µM | 0 |
| Cc1cnn2ncc(-c3ccnc(N(C)C)n3)c2c1 | KIT V559D | binding |  | 1 µM | 100 |
| Cc1cc(NC(=O)c2cccc(S(F)(F)(F)(F)F)c2)cc(-n2ccn3nc(-c4cccnc4)cc23)c1 | KIT A829P | cell-free assay | competition with immobilised ligand | 1 µM | 100 |
